Published values from different studies.
Compare with care: the assays were run in different laboratories.
Target: Cyclin-dependent kinase 11A (CDK11A, Homo sapiens, UniProt Q9UQ88)
One construct used (Q9UQ88 1-783): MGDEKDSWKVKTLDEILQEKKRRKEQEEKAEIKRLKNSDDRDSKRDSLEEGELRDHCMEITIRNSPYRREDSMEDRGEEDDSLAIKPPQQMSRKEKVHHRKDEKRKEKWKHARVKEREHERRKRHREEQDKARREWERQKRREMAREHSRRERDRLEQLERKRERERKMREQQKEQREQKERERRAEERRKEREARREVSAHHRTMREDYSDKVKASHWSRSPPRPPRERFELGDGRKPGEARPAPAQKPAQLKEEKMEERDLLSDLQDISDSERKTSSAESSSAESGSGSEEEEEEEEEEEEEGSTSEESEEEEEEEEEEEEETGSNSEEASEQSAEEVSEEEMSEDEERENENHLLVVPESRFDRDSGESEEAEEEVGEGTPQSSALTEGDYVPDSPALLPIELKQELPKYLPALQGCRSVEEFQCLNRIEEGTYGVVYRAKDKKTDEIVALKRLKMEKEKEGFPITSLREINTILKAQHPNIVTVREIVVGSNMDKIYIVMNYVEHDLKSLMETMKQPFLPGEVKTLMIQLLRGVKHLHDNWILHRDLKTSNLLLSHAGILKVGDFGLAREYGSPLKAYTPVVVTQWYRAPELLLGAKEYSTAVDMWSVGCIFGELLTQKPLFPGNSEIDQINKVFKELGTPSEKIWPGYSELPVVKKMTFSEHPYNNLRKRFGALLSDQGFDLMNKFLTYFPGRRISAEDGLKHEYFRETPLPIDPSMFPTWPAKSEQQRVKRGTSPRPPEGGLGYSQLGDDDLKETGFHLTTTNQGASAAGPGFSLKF

O=C(NCc1ncc(C(F)(F)F)cc1Cl)c1ccc2c(c1)C1(CCS(=O)(=O)CC1)[C@@H](C1CC1)N2S(=O)(=O)c1ccc(F)cc1 — remaining binding (binding, competition with immobilised ligand; 1 µM): 100%
CN(c1nccc(-c2cnn3ncccc23)n1)C1CC1 — remaining binding (binding; 1 µM): 100%
Cc1cnc(Nc2ccc(C(=O)N3CCC(N4CCCC4)CC3)cc2)nc1-c1cc2ccccc2s1 — remaining binding (binding, competition with immobilised ligand; 1 µM): 100%
CNC(=O)c1ccc(Nc2ncc(C(F)(F)F)c(NCc3nccnc3N(C)S(C)(=O)=O)n2)cc1 — remaining binding (binding, competition with immobilised ligand; 0.1 µM): 77%
CN(C)c1nccc(-c2cnc3ncccn23)n1 — remaining binding (binding; 1 µM): 100%
C=CC(=O)N1CCC(C(=O)NCC(=O)N2CCN(c3nc(-c4cnc(N)nc4C(F)F)nc(N4CCOCC4)n3)CC2)CC1 — remaining binding (binding, competition with immobilised ligand; 1 µM): 97%
CCN1CCN(Cc2ccc(C(=O)Nc3ccc(C)c(Oc4ccc5c(c4)CC(=O)N5)c3)cc2C(F)(F)F)CC1 — remaining binding (binding, competition with immobilised ligand; 1 µM): 100%
N[C@H]1CCN(c2nccc(-c3cnn4ncccc34)n2)C1 — remaining binding (binding; 1 µM): 82%
O=C(c1ccc(Nc2nccc(-c3cc4ccccc4s3)n2)cc1)N1CCC(N2CCCC2)CC1 — remaining binding (binding, competition with immobilised ligand; 1 µM): 80%
CN(C)c1ncc(F)c(-c2cnn3ncccc23)n1 — remaining binding (binding; 1 µM): 97%
O=C(Nc1cccnn1)N1CCC(=Cc2cccc(Oc3ccc(C(F)(F)F)cn3)c2)CC1 — remaining binding (cell-free assay, competition with immobilised ligand; 1 µM): 82%
COc1cnc(Nc2cccc(S(N)(=O)=O)c2)nc1N1CCN(c2ccccc2)C(=O)C1 — remaining binding (binding, competition with immobilised ligand; 1 µM): 100%
Nc1ncc2c(n1)-c1c([nH]c3ccc(C#CC4CC4)cc13)CCCC2 — remaining binding (binding, competition with immobilised ligand; 1 µM): 93%
CCC(=O)N[C@H]1CC[C@@H](C(=O)N(C)c2ccc(-c3nc4ccccc4o3)cc2)C1 — remaining binding (cell-free assay, competition with immobilised ligand; 1 µM): 97%
C[C@H]1CCN(c2nccc(-c3cnn4ncccc34)n2)C1 — remaining binding (binding; 1 µM): 81%
O=C(Nc1c[nH]nc1C(=O)NC1CCNCC1)c1cc(F)cc(F)c1 — remaining binding (binding, competition with immobilised ligand; 1 µM): 100%
Cc1noc([C@H]2C[C@@H](c3ccc(C(F)(F)F)cc3)CN(C(=O)N3CCS(=O)(=O)C3)C2)n1 — remaining binding (binding, competition with immobilised ligand; 1 µM): 100%
CC1CCCN1c1nccc(-c2cnn3ncccc23)n1 (centres unmarked) — remaining binding (binding; 1 µM): 100%
CC(=O)N1CCC(c2ccc(C(=O)NC3=NCCN3)cc2C(F)(F)F)CC1 — remaining binding (binding, competition with immobilised ligand; 1 µM): 100%
O=C(c1ccc(Nc2ncc(Cl)c(-c3ccc(Cl)s3)n2)cc1)N1CCC(N2CCCC2)CC1 — remaining binding (binding, competition with immobilised ligand; 1 µM): 39%
